Reference: ChEMBL document CHEMBL4330154, “Di- and heptavalent nicotinic analogues to interfere with α7 nicotinic acetylcholine receptors” (Bioorg Med Chem, 2019)

Tests used:
Format in all cases: cell-based
[1] = molecular target: T1, Neuronal acetylcholine receptor subunit alpha-7 (Homo sapiens, UniProt P36544); experiment: (§1) Antagonist activity at human alpha7 nAChR expressed in Xenopus laevis oocytes assessed as inhibition of ACh-induced inward current at -60 mV holding potential preincubated for 1 min followed by ACh addition by two-microelectrode voltage clamp assay
In short: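 Oocytes expressing human α7 mRNA were clamped at −60 mV on an automated TEVC rig, using electrodes of 50–60 MΩ filled with 1 M KCl/1 M ammonium acetate. The bath was OR2 (88 mM NaCl, 1 mM MgCl₂, 5 mM Hepes, pH 7.6). ACh 100 μM was applied three times with 4 min washes between. Each oocyte then got a 1 min compound preincubation followed by 100 μM ACh plus the same compound concentration. IC50 came from a Hill fit of the fractional current.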

[2] = molecular target: T1, Neuronal acetylcholine receptor subunit alpha-7; experiment: as §1, with “assay relative to 2-(2-(2-(2-(4-(5-(1-methylpyrrolidin-2-yl)pyridin-3-yl)-1H-1,2,3-triazol-1-yl)ethoxy)ethoxy)ethoxy)ethanol” for “assay”
[3] = molecular target: T1, Neuronal acetylcholine receptor subunit alpha-7; experiment: Antagonist activity at human alpha7 nAChR expressed in Xenopus laevis oocytes assessed as inhibition of ACh-induced inward current at -60 mV holding potential preincubated for 1 min followed by ACh addition by two-microelectrode voltage clamp assay relative to cyclodextrin reference compound
In short: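 Human α7 mRNA expressed in Xenopus oocytes; automated two-electrode voltage clamp at -60 mV holding, electrodes filled with 1 M KCl/1 M ammonium acetate; OR2 buffer (88 mM NaCl, 1 mM MgCl2, 5 mM Hepes, pH 7.6). Three 100 μM ACh applications spaced by 4 min washes; 1 min compound preincubation, then 100 μM ACh plus compound. IC50 from fit F = 1/[1+([X]/IC50)^nH].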

T1 sequence (P36544 whole entry): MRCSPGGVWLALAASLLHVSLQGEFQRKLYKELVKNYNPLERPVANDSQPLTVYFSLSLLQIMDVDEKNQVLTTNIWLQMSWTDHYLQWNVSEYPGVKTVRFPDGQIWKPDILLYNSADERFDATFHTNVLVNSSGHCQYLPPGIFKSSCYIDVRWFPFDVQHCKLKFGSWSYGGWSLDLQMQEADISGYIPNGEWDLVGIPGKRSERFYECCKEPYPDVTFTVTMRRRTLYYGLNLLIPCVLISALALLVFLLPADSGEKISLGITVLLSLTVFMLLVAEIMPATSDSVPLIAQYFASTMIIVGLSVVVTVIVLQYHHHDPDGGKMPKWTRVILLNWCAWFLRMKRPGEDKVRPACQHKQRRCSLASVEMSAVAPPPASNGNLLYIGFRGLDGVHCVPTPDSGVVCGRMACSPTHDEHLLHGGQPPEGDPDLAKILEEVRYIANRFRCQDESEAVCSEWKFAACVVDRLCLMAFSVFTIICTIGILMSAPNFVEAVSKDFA

For `CN1CCCC1c1cncc(-c2cn(CCOCCOCCOCCOCCOCCOCCOCCOCCOCCOCCOCCOCCOCCOCCOCCOCCOCCOCCOCCOCCOCCOCCOCCOCCOCCOCCOCCn3cc(-c4cncc(C5CCCN5C)c4)nn3)nn2)c1` (configuration not stated), the IC50 [1] was 21 µM, the inhibition [1] was “Dose-dependent effect” and the fold change (FC) [2] was 4.6.

`CN1CCCC1c1cncc(-c2cn(CCOCCOCCOCCO)nn2)c1` (configuration not stated) was tested, and the IC50 [1] was 195 µM and the inhibition [1] was “Dose-dependent effect”.

`CN1CCCC1c1cncc(-c2cn(CCOCCOCCOCCOCCOCCOCCOCCOCCOCCOCCOCCn3cc(-c4cncc(C5CCCN5C)c4)nn3)nn2)c1` (configuration not stated) was tested, and the IC50 [1] was 300 µM, the inhibition [1] was “Dose-dependent effect” and the fold change (FC) [2] was 0.32.

In the case of `CN1CCCC1c1cncc(-c2cn(CCOCCOCCOCCn3cc(-c4cncc(C5CCCN5C)c4)nn3)nn2)c1` (configuration not stated), the IC50 [1] is reported as 12 µM, the inhibition [1] is reported as “Dose-dependent effect” and the fold change (FC) [2] is reported as 8.1.

`CN1CCCC1c1cncc(-c2cn(C[C@H]3O[C@@H]4O[C@H]5[C@H](O)[C@@H](O)[C@@H](O[C@H]6[C@H](O)[C@@H](O)[C@@H](O[C@H]7[C@H](O)[C@@H](O)[C@@H](O[C@H]8[C@H](O)[C@@H](O)[C@@H](O[C@H]9[C@H](O)[C@@H](O)[C@@H](O[C@H]%10[C@H](O)[C@@H](O)[C@@H](O[C@H]3[C@H](O)[C@H]4O)O[C@@H]%10CO)O[C@@H]9CO)O[C@@H]8CO)O[C@@H]7CO)O[C@@H]6CO)O[C@@H]5CO)nn2)c1` (some centres not stated) was tested, and the IC50 [1] was 56 µM and the inhibition [1] was “Dose-dependent effect”.

For `CN1CCCC1c1cncc(-c2cn(C[C@H]3O[C@@H]4O[C@H]5[C@H](O)[C@@H](O)[C@@H](O[C@H]6[C@H](O)[C@@H](O)[C@@H](O[C@H]7[C@H](O)[C@@H](O)[C@@H](O[C@H]8[C@H](O)[C@@H](O)[C@@H](O[C@H]9[C@H](O)[C@@H](O)[C@@H](O[C@H]%10[C@H](O)[C@@H](O)[C@@H](O[C@H]3[C@H](O)[C@H]4O)O[C@@H]%10Cn3cc(-c4cncc(C%10CCCN%10C)c4)nn3)O[C@@H]9Cn3cc(-c4cncc(C9CCCN9C)c4)nn3)O[C@@H]8Cn3cc(-c4cncc(C8CCCN8C)c4)nn3)O[C@@H]7Cn3cc(-c4cncc(C7CCCN7C)c4)nn3)O[C@@H]6Cn3cc(-c4cncc(C6CCCN6C)c4)nn3)O[C@@H]5Cn3cc(-c4cncc(C5CCCN5C)c4)nn3)nn2)c1` (some centres not stated), the fold change (FC) [3] was 0.14, the IC50 [1] was 196 µM and the inhibition [1] was “Dose-dependent effect”.

In the case of `CN1CCCC1c1cncc(-c2cn(CCOCCOCCOCCOCCOCCOCCOCCOCCOCCOCCOCCOCCOCCOCCOCCOCCOCCOCCOCCn3cc(-c4cncc(C5CCCN5C)c4)nn3)nn2)c1` (configuration not stated), the IC50 [1] is reported as 160 µM, the inhibition [1] is reported as “Dose-dependent effect” and the fold change (FC) [2] is reported as 0.61.

In the case of `CN1CCCC1c1cncc(-c2cn(CCOCCOCCOCCOCCOCCOCCOCCn3cc(-c4cncc(C5CCCN5C)c4)nn3)nn2)c1` (configuration not stated), the IC50 [1] is reported as 611 µM, the inhibition [1] is reported as “Dose-dependent effect” and the fold change (FC) [2] is reported as 0.16.
